In article PMC5828885 (The Journal of investigative dermatology, 2017):

Assays:
[1] = ref Baik et al., 2013; cited from earlier work
[2] = LogP and LogD determination, 1-octanol/phosphate buffer partitioning; type: physicochemical
Outline: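 Shake-flask partitioning in phosphate buffer pH 3/1-octanol 1:1 (v/v) at 25°C, thermostatted water bath, magnetic stirring for 24 h to equilibrate. Compound was introduced in organic solvent at maximum solubility. Both layers were assayed spectrophotometrically at 285nm against a standard curve. The apparent partition coefficient was converted to LogP and LogD (pH 7.4) by published equations.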

[3] = In vitro assay for HCl salt precipitation in simulated lysosomal conditions; type: physicochemical; details: for Solubility behaviour in solution A (no chloride): compared with DMSO; for Precipitates by brightfield and Cy5 fluorescence microscopy in solution B: pH 4.5, 100mM chloride
Outline: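 Lysosome-mimic buffers: 10mM sodium acetate pH 4.5 with 10mM CTAB (Solution A), plus 100mM NaCl (Solution B). A 7mM DMSO stock was added 1:100 into each buffer and shaken 2.5 h at varying speeds. Absorbance at 285nm was read against a buffer-plus-DMSO baseline; a decrease was taken as precipitation. Precipitate was imaged by brightfield and Cy5 fluorescence microscopy.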

mice [4] = type: in vivo, mice (Balb/c and C57BL/6); details: 10mg/kg/day, 3-4 weeks; for Skin pigmentation (visual): mice, drug powder feed diet; for Skin pigmentation (OD values, 480nm and 535nm filters): mouse ears, n=3, p<0.01 vs untreated
Outline: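 Balb/c and C57BL/6 mice, 4-5 weeks old, fed ad libitum a drug powder diet targeting an oral dose equivalent of 10mg/kg/day for 3-4 weeks; untreated mice as controls. Ears were photographed by phone camera through single-band bandpass filters (480, 535, 623nm), flash/HDR off, no editing filters. Reflectance was quantified by image analysis (drug powder n=7, untreated n=3); one-way ANOVA, Tukey's HSD.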

mice [5] = assay: Multi-parameter microscopic imaging of tissue cryosections for CLDIs; type: in vivo, mice (Balb/c and C57BL/6); details: 10mg/kg/day, 3-4 weeks
Outline: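 Mice (4-5 weeks old) received a 10mg/kg/day-equivalent drug diet for 3-4 weeks, then were CO2-euthanized. Liver, spleen and ears were washed in cold PBS, embedded in OCT, frozen at -80°C and cryosectioned at 5 μm. Sections were imaged by brightfield, Cy5 fluorescence and LC-PolScope polarization (dichroism, 623nm-filtered illumination) and compared with untreated tissue.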

[6] = Quantification of CFZ in tissues of treated mice; type: in vivo, mice (Balb/c and C57BL/6); details: 10mg/kg/day oral, 3-4 weeks
Outline: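 4–5-week-old mice fed the test compound ad libitum in powdered chow; liver, spleen and ears (skin) harvested and rinsed in cold PBS. Tissue homogenized (sonication, or mechanical for ear) in RIPA with protease inhibitors, spun 15000 rpm, 4°C, 5 min. Supernatant extracted with xylenes, then 9M H2SO4 (each triplicate). A540−A750 against a 9M H2SO4 standard curve, normalized to organ weight.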

patients = details: leprosy or MDR-TB patients; ref Maia et al., 2013, Tang et al., 2015; cited from earlier work
[7] = pH 4.5, 10 mM CTAB, 100mM chloride

LogP ([2]; 1-octanol/phosphate buffer pH 3, 25°C, 24 hours, mean, n=3)	LogD @ pH 7.4 ([2]; pH 7.4, from the apparent partition coefficient, 25°C, mean, n=3)	CLDIs accumulation in all tissues (mice [5]; liver, spleen, skin)	SMILES	Concentration found in adipose tissue [1] [mgCFZ/gFat]	logP at 24 h ([2]; 1-octanol/phosphate buffer 1:1 (v/v), pH 3)	logD at 24 h ([2]; 1-octanol/phosphate buffer, pH 7.4)	Decrease in absorbance (285nm) in solution B [3, 7] [fold]	Precipitation as hydrochloride salt in solution B [3, 7]	Solubility behaviour in solution A (no chloride) ([3]; pH 4.5, 10 mM CTAB)	Precipitates by brightfield and Cy5 fluorescence microscopy in solution B [3]	Skin pigmentation (visual) (mice [4])	Skin pigmentation (OD values, 480nm and 535nm filters) (mice [4])	CLDIs in skin sections (mice [5])	CLDIs in liver and spleen (mice [5]; brightfield, fluorescence, diattenuation)	Tissue concentration of the drug in skin ([6]; n=3, mean ± SD) [mg/g]	Tissue concentration of the drug in liver ([6]; n=4, mean ± SD) [mg/g]	Tissue concentration of the drug in spleen ([6]; n=4, mean ± SD) [mg/g]	Patients with skin pigmentation (patients)
			CC(C)/N=c1\cc2n(-c3ccc(Cl)cc3)c3ccccc3nc-2cc1Nc1ccc(Cl)cc1 [CFZ, Clofazimine]	0.74	7.66	5.76	4	precipitates out as hydrochloride salt	remained soluble	precipitates as a HCl salt form	visually evident	significantly higher than the untreated group	did not contain CLDIs	CLDIs were observed	0.16 ± 0.04	2.37 ± 0.62	4.34 ± 0.41	more than 94%
6.69 ^2	5.42 ^3	no evidence of CLDIs accumulation	OCCN=c1cc2n(-c3ccc(Cl)cc3)c3ccccc3nc-2cc1Nc1ccc(Cl)cc1 [compound 568]					remains in solution	remained soluble	no precipitates were observed	visually evident	identical level of pigmentation as CFZ treated mice						
